Results on 16 compounds are retold here after ChEMBL document CHEMBL1136803, “Azasterols as inhibitors of sterol 24-methyltransferase in Leishmania species and Trypanosoma cruzi” (J Med Chem, 2003).

Several values for one entry are separate records, joined by “and”; a condition that tells them apart may be missing. Identical values can stand only once. Some results are limits rather than exact numbers.

Assay [1] relates to Leishmania amazonensis. Description: In vitro inhibitory concentration against Leishmania amazonensis promastigotes. It is filed as functional, organism-based. An outline of the steps: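 L. amazonensis MHOM/BR/75/Josefa promastigotes (mouse-passaged) in Warren's medium with 10% fetal bovine serum at 25 °C; exponential-phase cells incubated with compound 96 h, counted by Neubauer hemocytometer. IC₅₀ from I = Imax·C/(IC₅₀+C), Imax 100%.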

For the next assay, the system named is Leishmania donovani. Description: In vitro inhibitory concentration against Leishmania donovani intracellular amastigotes. It is filed as functional, organism-based. An outline of the steps: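 CD1 mouse starch-induced peritoneal macrophages in RPMI1640 + 10% HIFCS, 37 °C, 5% CO₂, infected with hamster-spleen L. donovani MHOM/ET/67/L82 amastigotes (5:1); after 24 h drug exposure for 5 days, overlay replaced day 3, top concentration 30 μg/mL, quadruplicates. Methanol-fixed, Giemsa-stained, scored microscopically; ED₅₀ by curve fitting; Pentostam positive control.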

Assay [2] in a line: In vitro inhibitory concentration against Trypanosoma cruzi epimastigotes. In kind it is functional. An outline of the steps:
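T. cruzi Y strain epimastigotes in liver infusion tryptose medium with 10% fetal bovine serum at 28 °C; exponential-phase parasites incubated with compound 96 h, counted by Neubauer hemocytometer. IC₅₀ from I = Imax·C/(IC₅₀+C), Imax 100%.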

The test system of assay [3] is Leishmania amazonensis. Description: (§1) Effect of compound on free sterol compositions of leishmania mexicana amazonensis promastigotes at a concentration of 0.1 uM. It is filed as functional. An outline of the steps:
(§2)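 L. mexicana amazonensis promastigotes grown in LIT medium with lactalbumin and 10% fetal calf serum at 26 °C without agitation; cultures started at 2 × 10⁶ cells/mL, drug added at 0.5–1 × 10⁷ cells/mL. Total lipids extracted, split into neutral and polar fractions by silicic acid chromatography, sterols analysed by gas-liquid chromatography; read-out is % 24-alkylated vs 24-nonalkylated sterols.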

For assay [4], the system named is Leishmania amazonensis. Put plainly: In vitro inhibitory concentration against Leishmania amazonensis intracellular amastigotes. It is filed as functional, organism-based. The gist of the method: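 Swiss mouse peritoneal macrophages adhered 24 h at 37 °C, 5% CO₂, infected with stationary-phase L. amazonensis promastigotes (1:10) at 35 °C for 2 h, washed, held 24 h drug-free, then exposed to compound for 96 h. Bouin-fixed, Giemsa-stained; percentage of infected cells scored, IC₅₀ from hyperbolic inhibition function I = Imax·C/(IC₅₀+C).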

For assay [5], the system named is Leishmania amazonensis. The assay is described as §1. In kind it is functional. An outline of the steps: as §2
This is another data set of the same source.

Assay [6] is described as follows: Evaluated for its toxicity against KB cells. As to conditions: Homo sapiens. It is filed as cell-based. An outline of the steps:
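KB cells seeded at 4 × 10⁴/mL in RPMI 1640 + 10% HIFCS, 24 h at 37 °C, 5% CO₂, then exposed to 300, 30, 3 and 0.3 μg/mL in triplicate for 72 h; podophyllotoxin positive control. AlamarBlue added for 2–4 h, fluorescence at EX/EM 530/585 nm; ED₅₀ relative to blanks and untreated controls.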

Assay [7] in a line: In vitro inhibitory concentration against Trypanosoma cruzi intracellular amastigotes. In kind it is functional, cell-based.
Assay [8] has as its system Leishmania amazonensis. Description: Effect of compound on free sterol composition of leishmania mexicana amazonensis promastigotes at a concentration of 0 uM,. In kind it is functional. The gist of the method:
as §2

In assay [9] the test system is Leishmania amazonensis. Description: Effect of compound on free sterol compositions of leishmania mexicana amazonensis promastigotes at a concentration of 1.0 uM. It is filed as functional. An outline of the steps: as §2
Assay [10] deals with Leishmania amazonensis. Put plainly: Effect on free sterol compositions of leishmania mexicana amazonensis promastigotes at a concentration of 0.1 uM. In kind it is functional. An outline of the steps: as §2
The subject of assay [11] is Leishmania amazonensis. Description: Effect of compound on free sterol compositions of leishmania mexicana amazonensis promastigotes at a concentration of 0.01 uM. It is filed as functional. An outline of the steps: as §2

As for `CC(O)(C1CCCCN1)[C@H]1CC[C@H]2[C@@H]3CCC4C[C@@H](O[Si](C)(C)C(C)(C)C)CC[C@]4(C)[C@H]3CC[C@]12C` (some centres undefined), the IC50 in the assay with Leishmania amazonensis [1] was 1.09 µM; in the assay on Leishmania donovani it was more than 58 µM; in [2], 0.6 µM; with Leishmania amazonensis [4] it was 0.02 µM; in assay [6], more than 579 µM; in [7], 50 µM. Also, the figures for the Effect in the assay with Leishmania amazonensis [3] and in the assay with Leishmania amazonensis [5] were 8.5% and less than 1%, respectively.

On to `CC(O)(C1CCCCN1)[C@H]1CC[C@H]2[C@@H]3CCC4C[C@@H](O)CC[C@]4(C)[C@H]3CC[C@]12C` (some centres undefined), for which the IC50 with Leishmania amazonensis [1] was 0.1 µM; with Leishmania donovani it was 8.9 µM; in assay [2], 0.94 µM; with Leishmania amazonensis [4], 0.01 µM; in assay [6] it was 11.9 µM; in [7], 7.4 µM. Besides, the Effect was 11.1% in the assay on Leishmania amazonensis [3], 9.8% in the assay with Leishmania amazonensis [8] and 64.2% in the assay with Leishmania amazonensis [5].

For `CC(O)(c1ccccn1)[C@H]1CC[C@H]2[C@@H]3CCC4C[C@@H](O[Si](C)(C)C(C)(C)C)CC[C@]4(C)[C@H]3CC[C@]12C` (some centres undefined), the 50% inhibitory concentration (IC50) was 1.88 µM in the assay with Leishmania amazonensis [1]; more than 59 µM in the assay with Leishmania donovani; 0.68 µM in assay [2]; 1 µM with Leishmania amazonensis [4]; more than 586 µM in assay [6]; more than 59 µM in [7].

As for `CCC(=O)N1CCCC(C(C)(O)[C@H]2CC[C@H]3[C@@H]4CCC5C[C@@H](O)CC[C@]5(C)[C@H]4CC[C@]23C)C1` (some centres undefined), the IC50 turned out to be 37.9 µM in the assay on Leishmania donovani, 336 µM in assay [6] and 64.6 µM in assay [7]. The figures for the Effect with Leishmania amazonensis [3] and with Leishmania amazonensis [9] were 11.7% and 49.7%, respectively.

With `CCC(=O)N1CCCCC1C(C)(O)[C@H]1CC[C@H]2[C@@H]3CCC4C[C@@H](O)CC[C@]4(C)[C@H]3CC[C@]12C` (some centres undefined), the IC50 was found to be 23.1 µM in the assay with Leishmania donovani, 11.1 µM in assay [6] and 22.8 µM in assay [7]. Besides, the Effect was 17.7% with Leishmania amazonensis [3] and 4.4% in the assay on Leishmania amazonensis [5].

Regarding `CC(O)(c1cccnc1)[C@H]1CC[C@H]2[C@@H]3CCC4C[C@@H](O)CC[C@]4(C)[C@H]3CC[C@]12C` (some centres undefined), the Effect was 3.1% and 4.1% and 11.1% in the assay on Leishmania amazonensis [10]; 12.4% in the assay with Leishmania amazonensis [3]; 4.7% in the assay on Leishmania amazonensis [11]; 41.9% in the assay on Leishmania amazonensis [5]. For the same compound, the IC50 with Leishmania amazonensis [1] is 4.24 µM; in the assay on Leishmania donovani, 23.4 µM; in assay [2], 0.62 µM; with Leishmania amazonensis [4], 3 µM; in [6] it was more than 755 µM; in assay [7] it was 13.3 µM.

As for `CC(O)(c1ccncc1Cl)[C@H]1CC[C@H]2[C@@H]3CCC4C[C@@H](O[Si](C)(C)C(C)(C)C)CC[C@]4(C)[C@H]3CCC12C` (some centres undefined), the IC50 with Leishmania donovani was more than 55 µM; in assay [6], 234 µM; in assay [7], more than 55 µM.

`CC(O)(c1ccncc1)[C@H]1CC[C@H]2[C@@H]3CCC4C[C@@H](O[Si](C)(C)C(C)(C)C)CC[C@]4(C)[C@H]3CC[C@]12C` (some centres undefined): the IC50 with Leishmania amazonensis [1] stood at 3.21 µM; in the assay on Leishmania donovani it was 15 µM; in [2], 0.67 µM; with Leishmania amazonensis [4] it was 2 µM; in assay [6], 574 µM; in assay [7] it was 6.1 µM.

For the compound `CCC(=O)N1CCCCC1C(C)(O)[C@H]1CC[C@H]2[C@@H]3CCC4C[C@@H](O[Si](C)(C)C(C)(C)C)CC[C@]4(C)[C@H]3CC[C@]12C` (some centres undefined), the IC50 in the assay with Leishmania amazonensis [1] was 10.3 µM; with Leishmania donovani, more than 52 µM; in assay [2] it was 1 µM; in the assay with Leishmania amazonensis [4], 8 µM; in [6] it was more than 520 µM; in assay [7], more than 52 µM.

Turning to `CC(O)(C1CCCNC1)[C@H]1CC[C@H]2[C@@H]3CCC4C[C@@H](O)CC[C@]4(C)[C@H]3CC[C@]12C` (some centres undefined), the IC50 in the assay with Leishmania donovani turned out to be 4.8 µM; in [6], 29.2 µM; in assay [7], 18 µM. Besides, the figures for the Effect in the assay on Leishmania amazonensis [3] and in the assay on Leishmania amazonensis [5] were 13.1% and 63.7%, respectively.

For the compound `CC(O)(c1ccncc1Cl)[C@H]1CC[C@H]2[C@@H]3CCC4C[C@@H](O)CC[C@]4(C)[C@H]3CC[C@]12C` (some centres undefined), the values for the IC50 (in the assay with Leishmania donovani; in assay [6]; in assay [7]) were more than 69 µM, less than 0.7 µM and 50 µM, respectively.

Regarding `CC(O)(c1ccccn1)[C@H]1CC[C@H]2[C@@H]3CCC4C[C@@H](O)CC[C@]4(C)[C@H]3CC[C@]12C` (some centres undefined), the IC50 is 1.14 µM in the assay on Leishmania amazonensis [1]; 14.6 µM with Leishmania donovani; 1.03 µM in [2]; 1 µM in the assay with Leishmania amazonensis [4]; 11.3 µM in assay [6]; 32.9 µM in [7]. In addition, the Effect came out at 15.5% in the assay on Leishmania amazonensis [3] and 1.6% in the assay with Leishmania amazonensis [5].

In the assay on Leishmania amazonensis [10], `CC(O)(c1cccnc1)[C@H]1CC[C@H]2[C@@H]3CCC4C[C@@H](O[Si](C)(C)C(C)(C)C)CC[C@]4(C)[C@H]3CC[C@]12C` (some centres undefined) showed an Effect of 6.6%. Besides, the concentration for half-maximal inhibition (IC50) with Leishmania amazonensis [1] is 1.75 µM; in the assay with Leishmania donovani it was 13.9 µM; in [2] it was 1.2 µM; with Leishmania amazonensis [4], 1.5 µM; in assay [6], more than 586 µM; in assay [7], 51.2 µM.

As to `CCC(=O)N1CCCC(C(C)(O)[C@H]2CC[C@H]3[C@@H]4CCC5C[C@@H](O[Si](C)(C)C(C)(C)C)CC[C@]5(C)[C@H]4CC[C@]23C)C1` (some centres undefined), the IC50 in the assay on Leishmania amazonensis [1] is 1.21 µM; with Leishmania donovani, more than 52 µM; in assay [2], 0.6 µM; with Leishmania amazonensis [4], 1 µM; in assay [6] it was more than 520 µM; in [7], more than 52 µM.

As to `CC(O)(c1ccncc1)[C@H]1CC[C@H]2[C@@H]3CCC4C[C@@H](O)CC[C@]4(C)[C@H]3CC[C@]12C` (some centres undefined), the half-maximal inhibitory concentration (IC50) in the assay with Leishmania amazonensis [1] was 3.41 µM; in the assay on Leishmania donovani, 11.3 µM; in assay [2], 0.68 µM; in the assay with Leishmania amazonensis [4], 3 µM; in assay [6], 30.7 µM; in assay [7], 35 µM.

As to `CC(O)(C1CCCNC1)[C@H]1CC[C@H]2[C@@H]3CCC4C[C@@H](O[Si](C)(C)C(C)(C)C)CC[C@]4(C)[C@H]3CC[C@]12C` (some centres undefined), the IC50 in the assay with Leishmania amazonensis [1] was found to be 1.4 µM; in the assay with Leishmania donovani, 6.4 µM; in assay [2], 1.01 µM; with Leishmania amazonensis [4], 1 µM; in assay [6], 2.5 µM; in assay [7], 42.1 µM.
